Results on five compounds are retold here after ChEMBL document CHEMBL4130356, “Design, synthesis and 2D QSAR study of novel pyridine and quinolone hydrazone derivatives as potential antimicrobial and antitubercular agents” (Eur J Med Chem, 2017).

For data set [1], the system named is Aspergillus fumigatus. As to the kind of experiment: Antimicrobial activity against Aspergillus fumigatus RCMB 02568 after 48 hrs by serial dilution method. The data set is classed as functional. To be noted: RCMB 02568, 48 h. The method in brief:
(§1)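 Serial twofold dilution in microtiter plates starting from a 100 mmol stock in DMSO; final concentrations 125 down to 0.12 […]. Incubated at 28°C and read on a microplate reader after 48 h. Amphotericin B was the reference. Run in triplicate, with the average taken. MIC was the lowest concentration inhibiting growth.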

The test system of data set [2] is Aspergillus fumigatus. As to the kind of experiment: Antimicrobial activity against Aspergillus fumigatus RCMB 02568 assessed as diameter of zone inhibition at 100 ug/ml after 48 hrs by agar well diffusion assay. The class given is functional. Conditions: for zone of inhibition at 100 µg/mL: RCMB 02568, 48 h, read-out: DIZ. An outline of the steps:
(§2)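 Agar well diffusion on malt agar plates seeded with the fungus, using 1 cm wells. Plates were held at 4°C for 1 h for diffusion, then incubated at 28°C. Inhibition zone diameters were measured at 48 h. Amphotericin B was the positive control. Run in triplicate, with the mean zone reported.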

The subject of data set [3] is Candida albicans. As to the kind of experiment: Antimicrobial activity against Candida albicans RCMB 05036 assessed as diameter of zone inhibition at 100 ug/ml after 48 hrs by agar well diffusion assay. The data set is classed as functional. Conditions: for zone of inhibition at 100 µg/mL: RCMB 05036, 48 h, read-out: DIZ. The method in brief:
as §2
(A growth-free zone around the sample is the usual read-out of agar diffusion tests.)

For data set [4], the system named is Streptococcus pneumoniae. As to the kind of experiment: Antimicrobial activity against Streptococcus pneumoniae RCMB 010010 assessed as diameter of zone inhibition at 100 ug/ml after 24 hrs by agar well diffusion assay. The class given is functional. Conditions: for zone of inhibition at 100 µg/mL: RCMB 010010, 24 h, read-out: DIZ. The method in brief:
(§3)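 Agar well diffusion on nutrient agar plates seeded with the bacterium, using 1 cm wells. Plates were held at 4°C for 1 h for diffusion, then incubated at 37°C. Inhibition zone diameters were measured at 24 h. Ciprofloxacin was the positive control. Run in triplicate, with the mean zone reported.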

The subject of data set [5] is Staphylococcus aureus. As to the kind of experiment: Antimicrobial activity against Staphylococcus aureus RCMB 010028 assessed as diameter of zone inhibition at 100 ug/ml after 24 hrs by agar well diffusion assay. To be noted: for zone of inhibition at 100 µg/mL: RCMB 010028, 24 h, read-out: DIZ. The data set is classed as functional. The method in brief: as §3
Data set [6] deals with Escherichia coli. As to the kind of experiment: Antimicrobial activity against Escherichia coli RCMB 010052 assessed as diameter of zone inhibition at 100 ug/ml after 24 hrs by agar well diffusion assay. The data set is classed as functional. To be noted: for zone of inhibition at 100 µg/mL: RCMB 010052, 24 h, read-out: DIZ. An outline of the steps:
as §3

Data set [7] concerns Candida albicans. As to the kind of experiment: Antimicrobial activity against Candida albicans RCMB 05036 after 48 hrs by serial dilution method. The data set is classed as functional. To be noted: RCMB 05036, 48 h. The method in brief:
as §1

For data set [8], the system named is Streptococcus pneumoniae. As to the kind of experiment: Antimicrobial activity against Streptococcus pneumoniae RCMB 010010 after 24 hrs by serial dilution method. The class given is functional. Conditions: RCMB 010010, 24 h. The method in brief: (§4)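 Serial twofold dilution in microtiter plates starting from a 100 mmol stock in DMSO; final concentrations 125 down to 0.12 […]. Incubated at 37°C and read on a microplate reader after 24 h. Ciprofloxacin was the reference. Run in triplicate, with the average taken. MIC was the lowest concentration inhibiting growth.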

For data set [9], the system named is Staphylococcus aureus. As to the kind of experiment: Antimicrobial activity against Staphylococcus aureus RCMB 010028 after 24 hrs by serial dilution method. The data set is classed as functional. To be noted: RCMB 010028, 24 h. An outline of the steps:
as §4

In data set [10] the test system is Escherichia coli. As to the kind of experiment: Antimicrobial activity against Escherichia coli RCMB 010052 after 24 hrs by serial dilution method. The data set is classed as functional. Conditions: RCMB 010052, 24 h. An outline of the steps:
as §4

Data set [11] has as its system Mycobacterium tuberculosis. As to the kind of experiment: Antimycobacterial activity against Mycobacterium tuberculosis RCMB 010126 clinical isolate after 7 days by MABA. The data set is classed as functional. The method in brief: (§5)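 Inoculum from fresh LJ culture resuspended in 7H9-S broth with casitone, glycerol and OADC, adjusted to McFarland No. 1 and diluted 1:20. Serial two-fold compound dilutions in 7H9-S; isoniazid reference. Incubated 7 days at 37°C in air, then Alamar blue added and incubated overnight. Percent inhibition = 1 − (test well/growth-control mean) × 100; MIC = lowest concentration preventing blue-to-pink change.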
(In general: The colour change of resazurin is a common sign of viable cells or microbes.)

Data set [12] relates to Mycobacterium tuberculosis. As to the kind of experiment: Antimycobacterial activity against Mycobacterium tuberculosis RCMB 010126 clinical isolate assessed as inhibition zone after 7 days by MABA. The data set is classed as functional. The method in brief:
as §5

In the next data set the test system is WI-38. As to the kind of experiment: Cytotoxicity against human WI38 cells assessed as reduction in cell viability after 24 hrs by crystal violet staining-based colorimetric method. Conditions: WI-38, 24 h. An outline of the steps:
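WI-38 cells were grown in DMEM with 10% FBS at 37°C and 5% CO2, then seeded at 1×10^4 cells/well. Serial twofold dilutions were added, three wells per concentration. Viability was read by crystal violet stain, solubilised in 30% acetic acid, at 490 nm. Run in triplicate. IC50 was estimated from dose-response plots.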

The nature of data set [13]: Selectivity index, ratio of IC50 for human WI38 cells to MIC for Mycobacterium tuberculosis RCMB 010126 clinical isolate. Conditions: read-out: Selectivity Index. The data set is classed as toxicity. An outline of the steps: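 WI-38 human lung fibroblasts grown in DMEM with 10% FBS at 37°C and 5% CO2, seeded at 1×10^4 cells/well, and exposed to serial two-fold dilutions in triplicate. Viability read by crystal violet stain at 490 nm. IC50 taken from dose-response plots. Ratio uses this IC50 against the MABA MIC for M. tuberculosis.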

In data set [14] the test system is Pseudomonas aeruginosa. To be noted: RCMB 010043, 100 ug/ml.
The test system of data set [15] is Pseudomonas aeruginosa. To be noted: RCMB 010043.
[16] abbreviates: Mycobacterium tuberculosis, RCMB 010126, 168 h.

Converted amounts (≈) assume the structure as drawn. The source made the active and inactive calls. The calls are words filed in the database; no cut-off is given here.

As for `COc1ccc(OC)c(/C=N/NC(=O)c2ccc(-c3cccc(Cl)c3)nc2C)c1`, the MIC (in general, the lowest concentration found to suppress growth) with Aspergillus fumigatus [1] worked out at 0.98 µg/mL (≈ 2.39 µM); against Candida albicans [7], 1.95 µg/mL (≈ 4.76 µM); with Streptococcus pneumoniae [8], 0.98 µg/mL (≈ 2.39 µM); against Staphylococcus aureus [9], 1.95 µg/mL (≈ 4.76 µM); in the data set on Escherichia coli [10], 0.98 µg/mL (≈ 2.39 µM); in data set [11] (setting [16]) it was 0.39 µg/mL (≈ 0.952 µM). Besides, the zone of inhibition at 100 µg/mL came out at 22.6 mm in the data set on Aspergillus fumigatus [2]; 21.2 mm with Candida albicans [3]; 22.5 mm with Streptococcus pneumoniae [4]; 21.3 mm with Staphylococcus aureus [5]; 22.3 mm in the data set on Escherichia coli [6]. In addition, the “inhibition zone (IZ)” value in data set [12] is listed as 82.35 mm. Moreover, the IC50 (in general, the midpoint of a concentration-inhibition curve) in the data set on WI-38 was found to be 188 µg/mL (≈ 459 µM). Besides, the selectivity ratio in data set [13] came to 482. Besides, the DIZ entry in the data set on Pseudomonas aeruginosa [14] is “inactive”. The MIC entry with Pseudomonas aeruginosa [15] was “inactive”.

Turning to `COc1ccc(/C=N/NC(=O)c2ccc(-c3cccc(Cl)c3)nc2C)cc1OC`, the MIC worked out at 3.9 µg/mL (≈ 9.52 µM) in the data set on Aspergillus fumigatus [1]; 15.6 µg/mL (≈ 38.1 µM) with Candida albicans [7]; 3.9 µg/mL (≈ 9.52 µM) in the data set on Streptococcus pneumoniae [8]; 7.81 µg/mL (≈ 19.1 µM) against Staphylococcus aureus [9]; 1.95 µg/mL (≈ 4.76 µM) in the data set with Escherichia coli [10]; 0.78 µg/mL (≈ 1.9 µM) in data set [11] (setting [16]). The zone of inhibition at 100 µg/mL in the data set with Aspergillus fumigatus [2] was determined as 19.3 mm; with Candida albicans [3], 17.2 mm; in the data set with Streptococcus pneumoniae [4], 19.6 mm; in the data set with Staphylococcus aureus [5] it was 17.9 mm; with Escherichia coli [6] it was 21.6 mm. The “-logMIC” value in data set [11] was found to be 0.1079. Moreover, in data set [12], the “inhibition zone (IZ)” value is on record as 73.58 mm. Besides, the IC50 in the data set on WI-38 turned out to be 168 µg/mL (≈ 410 µM). Besides, in data set [13], the selectivity ratio was 215. In addition, in the data set with Pseudomonas aeruginosa [14], the DIZ entry was “inactive”. The MIC result with Pseudomonas aeruginosa [15] was “inactive”.

Consider `COc1ccc(/C=N/NC(=O)c2ccc(-c3ccc(Cl)cc3)nc2C)cc1OC`, for which the “diameter of the inhibition zone (DIZ)” value in the data set on Aspergillus fumigatus [2], with Candida albicans [3], in the data set on Streptococcus pneumoniae [4], in the data set with Staphylococcus aureus [5] and with Escherichia coli [6] was “inactive” throughout. Moreover, the MIC in [11] (setting [16]) is 1.56 µg/mL (≈ 3.81 µM). Further, the “inhibition zone (IZ)” value in data set [12] is given as 61.32 mm. Further, the IC50 in the data set on WI-38 turned out to be 443 µg/mL (≈ 1080 µM). Moreover, in data set [13], the selectivity ratio was found to be 284. Moreover, in the data set on Pseudomonas aeruginosa [14], the DIZ entry is “inactive”.

Regarding `O=C(N/N=C/c1ccc(Cl)cc1)c1c[nH]c2cc(Cl)ccc2c1=O`, the MIC is 15.6 µg/mL (≈ 43.4 µM) with Aspergillus fumigatus [1]; 31.2 µg/mL (≈ 86.8 µM) in the data set on Candida albicans [7]; 15.6 µg/mL (≈ 43.4 µM) in the data set on Streptococcus pneumoniae [8]; 31.2 µg/mL (≈ 86.8 µM) with Staphylococcus aureus [9]; 7.81 µg/mL (≈ 21.7 µM) in the data set with Escherichia coli [10]; 99.8 µg/mL (≈ 277 µM) in data set [11] (setting [16]). For the same compound, the zone of inhibition at 100 µg/mL with Aspergillus fumigatus [2] is 17.3 mm; in the data set on Candida albicans [3], 15.2 mm; in the data set on Streptococcus pneumoniae [4], 17.1 mm; in the data set on Staphylococcus aureus [5] it was 16.2 mm; in the data set with Escherichia coli [6] it was 18.3 mm. In addition, the “inhibition zone (IZ)” value in data set [12] is listed as 19.35 mm. The DIZ result in the data set with Pseudomonas aeruginosa [14] was “inactive”. The MIC entry with Pseudomonas aeruginosa [15] is “inactive”.

As for `COc1cc(/C=N/NC(=O)c2c[nH]c3ccc(Cl)cc3c2=O)cc(OC)c1OC`, the MIC against Aspergillus fumigatus [1] is 7.81 µg/mL (≈ 18.8 µM); against Candida albicans [7], 31.2 µg/mL (≈ 75.2 µM); against Streptococcus pneumoniae [8], 7.81 µg/mL (≈ 18.8 µM); in the data set on Staphylococcus aureus [9], 15.6 µg/mL (≈ 37.6 µM); in the data set on Escherichia coli [10], 3.9 µg/mL (≈ 9.38 µM). Further, the zone of inhibition at 100 µg/mL is 18.1 mm in the data set on Aspergillus fumigatus [2]; 16.3 mm in the data set with Candida albicans [3]; 18.4 mm in the data set with Streptococcus pneumoniae [4]; 17.3 mm with Staphylococcus aureus [5]; 19.3 mm with Escherichia coli [6]. Besides, the MIC result (in [11]; with Pseudomonas aeruginosa [15]) was “inactive” in each case. Besides, in data set [12], the “inhibition zone (IZ)” value was “inactive”. Further, the DIZ result in the data set with Pseudomonas aeruginosa [14] was “inactive”.
